{
  "source": "ChEMBL document CHEMBL3352189",
  "about": "(J Med Chem, 2014)",
  "key": {"[1]": {"species_on_record": "Rattus norvegicus", "test": "Displacement of [125I]triiodothyronine from rat thyroid hormone receptor 10 uM"}, "[2]": {"target": "Endothelin receptor type B (Homo sapiens) (UniProt P24530)", "sequence (P24530 whole entry)": "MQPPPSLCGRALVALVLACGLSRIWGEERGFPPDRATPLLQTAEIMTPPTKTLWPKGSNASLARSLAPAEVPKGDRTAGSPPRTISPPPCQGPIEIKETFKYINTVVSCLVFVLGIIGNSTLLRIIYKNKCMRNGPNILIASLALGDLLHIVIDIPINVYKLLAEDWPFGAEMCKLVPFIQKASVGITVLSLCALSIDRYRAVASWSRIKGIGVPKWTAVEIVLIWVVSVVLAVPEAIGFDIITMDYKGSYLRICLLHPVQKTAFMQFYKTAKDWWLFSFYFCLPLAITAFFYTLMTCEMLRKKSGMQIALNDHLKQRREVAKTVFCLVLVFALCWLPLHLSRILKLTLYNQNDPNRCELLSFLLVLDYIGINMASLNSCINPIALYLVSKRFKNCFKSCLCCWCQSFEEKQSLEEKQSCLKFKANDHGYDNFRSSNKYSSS", "test": "Displacement of [125I]endothelin-1 from human ETB receptor at 10 uM"}, "[3]": {"test": "Cytotoxicity against african green monkey Vero 76 cells after 3 days by Celltiter-Glo reagent based assay", "format": "cell-based", "settings": "chlorocebus sabaeus, vero 76, 72 h", "how_it_was_run": "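Vero 76 cells were seeded overnight at 12 000/well and given an 8-point 2-fold compound series (20 mM DMSO stock) in EMEM/10% FBS with no virus. Viability was read by CellTiter-Glo after 3 days relative to untreated cells. Run in duplicate; CC50 from a four-parameter logistic or sigmoidal fit.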"}, "[4]": {"target": "hERG (KCNH2) (Homo sapiens, UniProt Q12809)", "sequence (Q12809 whole entry)": "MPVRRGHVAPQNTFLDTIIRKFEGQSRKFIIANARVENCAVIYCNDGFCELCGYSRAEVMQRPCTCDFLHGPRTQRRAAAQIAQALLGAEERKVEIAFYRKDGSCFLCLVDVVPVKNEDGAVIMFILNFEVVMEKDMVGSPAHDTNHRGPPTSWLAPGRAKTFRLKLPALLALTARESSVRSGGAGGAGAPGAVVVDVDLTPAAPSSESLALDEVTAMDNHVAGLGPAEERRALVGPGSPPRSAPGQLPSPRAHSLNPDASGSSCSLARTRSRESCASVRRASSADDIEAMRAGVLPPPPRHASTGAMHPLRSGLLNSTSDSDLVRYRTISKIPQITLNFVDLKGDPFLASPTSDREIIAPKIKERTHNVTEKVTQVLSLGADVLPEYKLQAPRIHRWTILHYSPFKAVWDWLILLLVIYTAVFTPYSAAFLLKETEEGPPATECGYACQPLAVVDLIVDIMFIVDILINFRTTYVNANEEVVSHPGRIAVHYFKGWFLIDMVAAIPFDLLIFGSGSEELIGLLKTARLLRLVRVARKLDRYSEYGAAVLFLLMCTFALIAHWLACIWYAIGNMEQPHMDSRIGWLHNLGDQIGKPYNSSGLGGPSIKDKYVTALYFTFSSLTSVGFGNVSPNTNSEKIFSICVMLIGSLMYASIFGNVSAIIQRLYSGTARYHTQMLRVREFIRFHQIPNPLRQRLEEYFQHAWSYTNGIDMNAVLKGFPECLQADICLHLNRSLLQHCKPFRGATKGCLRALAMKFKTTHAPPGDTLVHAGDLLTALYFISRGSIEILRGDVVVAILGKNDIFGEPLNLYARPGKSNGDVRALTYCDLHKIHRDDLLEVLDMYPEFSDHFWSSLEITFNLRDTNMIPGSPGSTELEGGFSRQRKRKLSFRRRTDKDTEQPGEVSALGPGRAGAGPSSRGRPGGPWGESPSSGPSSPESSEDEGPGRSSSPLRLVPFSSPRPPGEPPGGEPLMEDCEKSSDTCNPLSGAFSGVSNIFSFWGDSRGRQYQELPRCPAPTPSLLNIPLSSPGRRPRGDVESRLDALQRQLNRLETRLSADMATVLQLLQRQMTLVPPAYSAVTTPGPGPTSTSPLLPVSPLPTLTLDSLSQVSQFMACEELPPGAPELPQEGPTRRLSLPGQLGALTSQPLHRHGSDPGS", "test": "Displacement of [3H]astemizole from human ERG channel at 10 uM", "settings": "probe [3H]astemizole"}, "[5]": {"tested_on": "Venezuelan equine encephalitis virus", "test": "Antiviral activity against Venezuelan equine encephalitis virus TrD infected in Vero 76 cells assessed as reduction in viral titer at 5 uM by crystal violet staining based microplaque assay relative to untreated control", "format": "functional, organism-based"}, "[6]": {"target": "Cannabinoid receptor 1 (Homo sapiens) (UniProt P21554)", "sequence (P21554 whole entry)": "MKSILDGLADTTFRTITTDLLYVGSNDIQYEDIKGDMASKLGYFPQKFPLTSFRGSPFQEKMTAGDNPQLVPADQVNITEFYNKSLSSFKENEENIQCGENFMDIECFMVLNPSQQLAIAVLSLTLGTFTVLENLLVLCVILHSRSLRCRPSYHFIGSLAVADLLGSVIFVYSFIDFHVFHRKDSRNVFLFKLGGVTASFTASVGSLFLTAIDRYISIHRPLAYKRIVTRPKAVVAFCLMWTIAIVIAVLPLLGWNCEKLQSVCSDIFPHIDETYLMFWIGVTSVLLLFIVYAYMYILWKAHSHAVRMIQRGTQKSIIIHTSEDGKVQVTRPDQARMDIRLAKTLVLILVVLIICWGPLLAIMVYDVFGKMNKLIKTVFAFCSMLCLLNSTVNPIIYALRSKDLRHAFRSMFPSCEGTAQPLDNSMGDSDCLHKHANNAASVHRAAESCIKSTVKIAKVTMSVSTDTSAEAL", "test": "Displacement of [3H]SR141716A from human CB1 receptor at 10 uM"}, "[7]": {"target": "D(3) dopamine receptor (Homo sapiens) (UniProt P35462)", "sequence (P35462 whole entry)": "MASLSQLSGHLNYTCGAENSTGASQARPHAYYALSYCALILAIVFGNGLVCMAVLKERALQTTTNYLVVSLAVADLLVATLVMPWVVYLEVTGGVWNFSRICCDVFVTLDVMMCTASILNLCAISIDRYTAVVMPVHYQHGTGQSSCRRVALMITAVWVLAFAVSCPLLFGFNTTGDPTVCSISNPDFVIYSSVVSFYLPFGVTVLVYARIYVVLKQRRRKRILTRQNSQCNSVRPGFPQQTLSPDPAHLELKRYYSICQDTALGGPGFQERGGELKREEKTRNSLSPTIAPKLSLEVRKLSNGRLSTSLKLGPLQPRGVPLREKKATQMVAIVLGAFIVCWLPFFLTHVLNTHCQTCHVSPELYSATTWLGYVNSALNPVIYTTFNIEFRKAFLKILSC", "test": "Displacement of [3H]spiperone from human dopamine D3 receptor at 10 uM"}, "[8]": {"target": "Sodium-dependent noradrenaline transporter (Homo sapiens) (UniProt P23975)", "test": "Displacement of [125I]RTI-55 from human NET at 10 uM"}, "[9]": {"tested_on": "Mus musculus", "test": "Toxicity in Venezuelan equine encephalitis virus TC83 infected C3H/HeN mouse assessed as induction of lethargy at 5 mg/kg/day, ip BID for 4 days", "format": "organism-based", "parameters": "route intraperitoneal", "settings": "in vivo, 96 h"}, "[10]": {"target": "Adenosine receptor A3 (Homo sapiens) (UniProt P0DMS8)", "sequence (P0DMS8 whole entry)": "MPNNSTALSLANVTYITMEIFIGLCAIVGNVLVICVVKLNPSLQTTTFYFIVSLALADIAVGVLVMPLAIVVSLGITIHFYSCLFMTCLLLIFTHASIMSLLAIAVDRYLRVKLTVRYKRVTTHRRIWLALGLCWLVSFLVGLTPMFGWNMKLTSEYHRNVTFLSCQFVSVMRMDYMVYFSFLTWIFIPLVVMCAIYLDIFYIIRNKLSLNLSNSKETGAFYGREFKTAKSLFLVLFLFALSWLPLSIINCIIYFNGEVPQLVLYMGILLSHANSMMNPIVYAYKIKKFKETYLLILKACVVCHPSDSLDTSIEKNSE", "test": "Displacement of [125I]AB-MECA from human adenosine A3 receptor at 10 uM"}, "[11]": {"target": "Substance-P receptor (Homo sapiens) (UniProt P25103)", "sequence (P25103 whole entry)": "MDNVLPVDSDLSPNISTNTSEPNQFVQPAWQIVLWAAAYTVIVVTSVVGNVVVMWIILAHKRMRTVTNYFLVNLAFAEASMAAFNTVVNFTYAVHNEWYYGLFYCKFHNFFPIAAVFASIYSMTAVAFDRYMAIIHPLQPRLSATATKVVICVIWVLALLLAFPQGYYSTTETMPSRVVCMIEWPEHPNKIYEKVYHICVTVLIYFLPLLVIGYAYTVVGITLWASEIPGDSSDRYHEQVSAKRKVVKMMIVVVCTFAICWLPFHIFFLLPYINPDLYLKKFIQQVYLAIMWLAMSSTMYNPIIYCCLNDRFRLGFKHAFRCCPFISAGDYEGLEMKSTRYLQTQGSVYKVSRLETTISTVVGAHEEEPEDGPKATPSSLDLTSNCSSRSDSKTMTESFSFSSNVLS", "test": "Displacement of [3H]substance P from human NK1 receptor 2 at 10 uM"}, "[12]": {"species_on_record": "Rattus norvegicus", "test": "Displacement of [125I]omega-Conotoxin GVIA from rat N-type calcium channel at 10 uM"}, "[13]": {"target": "Sigma non-opioid intracellular receptor 1 (Homo sapiens) (UniProt Q99720)", "sequence (Q99720 whole entry)": "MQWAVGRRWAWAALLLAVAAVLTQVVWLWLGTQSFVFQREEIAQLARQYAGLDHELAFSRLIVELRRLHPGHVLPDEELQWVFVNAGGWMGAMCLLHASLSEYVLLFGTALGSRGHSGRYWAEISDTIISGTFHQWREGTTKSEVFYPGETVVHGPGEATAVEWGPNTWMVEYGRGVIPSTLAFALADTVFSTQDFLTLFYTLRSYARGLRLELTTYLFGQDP", "test": "Displacement of [3H]haloperidol from human sigma1 receptor at 10 uM"}, "[14]": {"tested_on": "Venezuelan equine encephalitis virus", "test": "Antiviral activity against Venezuelan equine encephalitis virus TC83 infected in C3H/HeN mouse assessed as mouse survival at […], ip BID for 4 days dosed 4 hrs before viral infection (reference value: 14%)", "format": "functional", "settings": "route intraperitoneal"}, "[15]": {"test": "Hepatotoxicity in human Fa2N-4 cells", "format": "toxicity, cell-based", "settings": "read-out: LD50 (the source's name)"}, "[16]": {"tested_on": "Venezuelan equine encephalitis virus", "test": "Antiviral activity against Venezuelan equine encephalitis virus V3526 infected in Vero 76 cells assessed as reduction in virus-induced cytopathic effect after 2 days by Celltiter-Glo reagent based assay", "format": "functional, organism-based", "settings": "V3526, Vero 76, 48 h"}, "[17]": {"target": "Adenosine receptor A1 (Homo sapiens) (UniProt P30542)", "test": "Displacement of [3H]DPCPX from human adenosine A1 receptor at 10 uM"}, "[18]": {"target": "Neuropeptide Y receptor type 2 (Homo sapiens) (UniProt P49146)", "test": "Displacement of [125I]Peptide YY from human neuropeptide Y Y2 receptor at 10 uM"}, "[19]": {"target": "CYP2C19 (Homo sapiens, UniProt P33261)", "test": "Inhibition of human CYP2C19 at 10 uM", "format": "ADME"}, "[20]": {"target": "Mu-type opioid receptor (Homo sapiens) (UniProt P35372)", "test": "Displacement of [3H]diprenorphine from human mu opiate receptor at 10 uM"}, "[21]": {"target": "Prostaglandin E2 receptor EP4 subtype (Homo sapiens) (UniProt P35408)", "test": "Displacement of [3H]prostaglandin E2 from human EP4 […] at 10 uM"}, "[22]": {"target": "Sodium-dependent serotonin transporter (Homo sapiens) (UniProt P31645)", "sequence (P31645 whole entry, looked up)": "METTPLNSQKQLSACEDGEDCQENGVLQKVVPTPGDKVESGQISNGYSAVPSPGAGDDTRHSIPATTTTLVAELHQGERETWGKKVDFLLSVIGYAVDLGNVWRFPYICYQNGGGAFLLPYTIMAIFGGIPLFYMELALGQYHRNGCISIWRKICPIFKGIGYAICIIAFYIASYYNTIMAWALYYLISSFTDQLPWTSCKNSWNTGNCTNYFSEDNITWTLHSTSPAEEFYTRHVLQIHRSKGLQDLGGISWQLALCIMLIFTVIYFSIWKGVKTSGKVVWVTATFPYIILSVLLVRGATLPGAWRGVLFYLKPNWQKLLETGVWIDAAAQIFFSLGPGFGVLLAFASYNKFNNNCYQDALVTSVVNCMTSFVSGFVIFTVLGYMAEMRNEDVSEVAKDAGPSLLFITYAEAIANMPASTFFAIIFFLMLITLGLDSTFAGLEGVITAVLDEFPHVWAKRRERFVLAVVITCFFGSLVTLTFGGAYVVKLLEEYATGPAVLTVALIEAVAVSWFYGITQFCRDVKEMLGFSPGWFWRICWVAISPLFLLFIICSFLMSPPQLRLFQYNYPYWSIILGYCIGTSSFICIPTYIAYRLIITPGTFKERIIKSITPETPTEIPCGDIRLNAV", "test": "Displacement of [3H]paroxetine from human SERT at 10 uM"}, "[23]": {"test": "Plasma concentration in C57BL/6 mouse at 10 mg/kg, ip administered as single dose measured after 120 mins by LC/MS analysis based RACE assay", "format": "ADME, organism-based", "parameters": "dose 10 mg/kg, route intraperitoneal", "how_it_was_run": "(§1)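 Single intraperitoneal dose of 1, 5 or 10 mg/kg given to C57BL/6 mice, 3 mice per dose and time point, with a vehicle-control cohort. Plasma was sampled at 20 and 120 min post-dose and drug level measured by LC/MS. Each time point averaged two injections (<20% difference); values are means ± standard deviation in μM.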"}, "[24]": {"species_on_record": "Mus musculus", "test": "Displacement of [3H]PDBu from mouse phorbol ester receptor at 10 uM"}, "[25]": {"target": "B2 bradykinin receptor (Homo sapiens) (UniProt P30411)", "sequence (P30411 whole entry)": "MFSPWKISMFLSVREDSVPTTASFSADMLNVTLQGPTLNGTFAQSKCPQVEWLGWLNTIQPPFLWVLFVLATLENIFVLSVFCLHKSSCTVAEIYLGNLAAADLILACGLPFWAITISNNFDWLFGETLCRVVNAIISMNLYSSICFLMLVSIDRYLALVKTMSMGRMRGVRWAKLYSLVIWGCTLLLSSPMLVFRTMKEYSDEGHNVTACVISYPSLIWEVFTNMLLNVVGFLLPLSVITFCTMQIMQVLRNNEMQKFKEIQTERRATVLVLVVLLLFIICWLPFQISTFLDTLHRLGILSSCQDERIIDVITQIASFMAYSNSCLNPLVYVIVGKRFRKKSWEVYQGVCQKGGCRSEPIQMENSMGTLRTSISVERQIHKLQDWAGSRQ", "test": "Displacement of [3H]bradykinin from human bradykinin B2 receptor at 10 uM"}, "[26]": {"target": "Estrogen receptor (Homo sapiens) (UniProt P03372)", "test": "Displacement of [3H]estradiol from human ERalpha at 10 uM"}, "[27]": {"tested_on": "Mus musculus", "test": "Toxicity in Venezuelan equine encephalitis virus TC83 infected C3H/HeN mouse assessed as body weight loss at 40 mg/kg/day, ip BID for 4 days", "format": "organism-based", "parameters": "route intraperitoneal", "settings": "in vivo, 96 h"}, "[28]": {"target": "CYP2C9 (Homo sapiens, UniProt P11712)", "test": "Inhibition of human CYP2C9 at 10 uM", "format": "ADME"}, "[29]": {"species_on_record": "Mus musculus", "test": "Displacement of [125I]interleukin-1beta from mouse IL1 receptor at 10 uM"}, "[30]": {"test": "Drug concentration in C57BL/6 mouse brain at 1 mg/kg, ip administered as single dose measured after 120 mins by LC/MS analysis based RACE assay", "format": "ADME, organism-based", "parameters": "dose 1 mg/kg, route intraperitoneal", "settings": "read-out: Drug uptake", "how_it_was_run": "(§2)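 Brain tissue taken at the terminal 120 min point after one intraperitoneal dose (1, 5 or 10 mg/kg) in C57BL/6 mice, 3 per group, with a vehicle cohort. Drug level measured by LC/MS, averaging two injections per sample; reported as mean ± standard deviation, μM.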"}, "[31]": {"target": "Neuropeptide Y receptor type 1 (Homo sapiens) (UniProt P25929)", "test": "Displacement of [125I]Peptide YY from human neuropeptide Y Y1 receptor at 10 uM"}, "[32]": {"target": "Histamine H1 receptor (Homo sapiens) (UniProt P35367)", "sequence (P35367 whole entry)": "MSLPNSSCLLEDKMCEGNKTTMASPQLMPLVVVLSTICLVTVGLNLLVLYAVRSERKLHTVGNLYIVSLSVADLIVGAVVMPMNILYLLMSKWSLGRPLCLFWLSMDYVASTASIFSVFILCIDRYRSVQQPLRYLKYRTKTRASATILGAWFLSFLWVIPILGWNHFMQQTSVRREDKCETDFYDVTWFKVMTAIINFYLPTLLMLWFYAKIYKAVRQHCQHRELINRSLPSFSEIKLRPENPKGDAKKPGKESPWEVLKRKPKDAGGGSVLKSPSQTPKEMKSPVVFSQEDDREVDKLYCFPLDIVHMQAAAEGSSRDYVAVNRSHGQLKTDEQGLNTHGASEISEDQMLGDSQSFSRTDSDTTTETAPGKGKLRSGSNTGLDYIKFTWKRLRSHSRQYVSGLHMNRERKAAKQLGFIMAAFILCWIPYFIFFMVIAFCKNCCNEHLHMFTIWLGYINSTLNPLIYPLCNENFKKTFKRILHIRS", "test": "Displacement of [3H]pyrilamine from human histamine H1 receptor at 10 uM"}, "[33]": {"tested_on": "Liver", "test": "Stability in mouse liver microsomes as parent compound remaining", "format": "ADME", "how_it_was_run": "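Mouse hepatic microsomes incubated for 1 h; reported as % parent remaining.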"}, "[34]": {"species_on_record": "Rattus norvegicus", "test": "Displacement of [3H]idazoxan from rat Imidazole receptor 2 at 10 uM"}, "[35]": {"tested_on": "Venezuelan equine encephalitis virus", "test": "Antiviral activity against Venezuelan equine encephalitis virus TrD infected in Vero 76 cells assessed as reduction in viral titer at 1 uM by crystal violet staining based microplaque assay relative to untreated control", "format": "functional"}, "[36]": {"test": "Plasma concentration in C57BL/6 mouse at 1 mg/kg, ip administered as single dose measured after 20 mins by LC/MS analysis based RACE assay", "format": "ADME, organism-based", "parameters": "dose 1 mg/kg, route intraperitoneal", "how_it_was_run": "as §1"}, "[37]": {"test": "Drug concentration in C57BL/6 mouse brain at 10 mg/kg, ip administered as single dose measured after 120 mins by LC/MS analysis based RACE assay", "format": "ADME, organism-based", "parameters": "dose 10 mg/kg, route intraperitoneal", "settings": "read-out: Drug uptake", "how_it_was_run": "as §2"}},
  "note": "Calls of active or inactive are those of the source. The calls are words filed in the database; no cut-off is given here.",
  "data": [
    {"smiles": "CN1CCN(C)/C(=N/c2ccc([N+](=O)[O-])cc2C(=O)Nc2ccccc2)C1", "values": [
      {"measurement": "inhibition", "setting": "[1]", "result": 1.61, "unit": "%"},
      {"measurement": "inhibition", "setting": "[2]", "result": 8.32, "unit": "%"},
      {"measurement": "CC50", "setting": "[3]", "result": "> 50", "unit": "µM"},
      {"measurement": "inhibition at 10 µM", "setting": "[4]", "result": 30, "unit": "%"},
      {"measurement": "inhibition", "setting": "[5]", "result": "Active"},
      {"measurement": "inhibition", "setting": "[6]", "result": -2.06, "unit": "%"},
      {"measurement": "inhibition", "setting": "[7]", "result": -1.53, "unit": "%"},
      {"measurement": "inhibition", "setting": "[8]", "result": 91.1, "unit": "%"},
      {"measurement": "Activity", "setting": "[9]", "result": "Non-toxic"},
      {"measurement": "inhibition", "setting": "[10]", "result": 26.7, "unit": "%"},
      {"measurement": "inhibition", "setting": "[11]", "result": 8.19, "unit": "%"},
      {"measurement": "inhibition", "setting": "[12]", "result": 22.7, "unit": "%"},
      {"measurement": "inhibition", "setting": "[13]", "result": 6.54, "unit": "%"},
      {"measurement": "survival at […]", "setting": "[14]", "result": 127, "unit": "%"},
      {"measurement": "CC50", "setting": "[15]", "result": "> 250", "unit": "µM"},
      {"measurement": "EC50", "setting": "[16]", "result": 0.02, "unit": "µM"},
      {"measurement": "inhibition", "setting": "[17]", "result": 20.4, "unit": "%"},
      {"measurement": "inhibition", "setting": "[18]", "result": -6.1, "unit": "%"},
      {"measurement": "inhibition at 10 µM", "setting": "[19]", "result": 17, "unit": "%"},
      {"measurement": "inhibition", "setting": "[20]", "result": 25.4, "unit": "%"},
      {"measurement": "inhibition", "setting": "[21]", "result": 4.82, "unit": "%"},
      {"measurement": "inhibition", "setting": "[22]", "result": -5.97, "unit": "%"},
      {"measurement": "concentration at 2 h", "setting": "[23]", "result": 490, "unit": "nM"},
      {"measurement": "inhibition", "setting": "[24]", "result": 0, "unit": "%"},
      {"measurement": "inhibition", "setting": "[25]", "result": 3.4, "unit": "%"},
      {"measurement": "inhibition", "setting": "[26]", "result": 10, "unit": "%"},
      {"measurement": "Activity", "setting": "[27]", "result": "Non-toxic"},
      {"measurement": "inhibition at 10 µM", "setting": "[28]", "result": 7, "unit": "%"},
      {"measurement": "inhibition", "setting": "[29]", "result": 3.11, "unit": "%"},
      {"measurement": "concentration at 2 h", "setting": "[30]", "result": 190, "unit": "nM"},
      {"measurement": "inhibition", "setting": "[31]", "result": 25.9, "unit": "%"},
      {"measurement": "inhibition", "setting": "[32]", "result": 12.3, "unit": "%"},
      {"measurement": "Stability", "setting": "[33]", "result": 42.9, "unit": "%"},
      {"measurement": "inhibition", "setting": "[34]", "result": 14.4, "unit": "%"},
      {"measurement": "inhibition", "setting": "[35]", "result": "Active"},
      {"measurement": "concentration at 20 min", "setting": "[36]", "result": 200, "unit": "nM"},
      {"measurement": "concentration at 2 h", "setting": "[37]", "result": 350, "unit": "nM"}
    ]}
  ]
}
